# Compound activity: PubChem, several laboratories
# S1P3 antag – S1P3 receptor antagonists, primary screen, cell-based; Sphingosine 1-phosphate receptor 3 (Homo sapiens), Q99500; CHO S1P3 NFAT-BLA reporter, FRET fluorescence, antagonist mode; inhibition, % at 4.98 µM; actives 0.27% (n = 170,000); AID 485, 2006;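 active means inhibition above the plate cutoff, the mean inhibition of test wells on that plate plus 3 SD, cut at about 28% in these data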;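 further: cells challenged with S1P at its EC80 of 0.8 µM; blue over green emission ratio from cleaved BLA substrate after 4 h stimulation; 0% = S1P-stimulated wells and 100% = unstimulated DMSO-only wells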
# Target sequence (Q99500 whole entry, looked up): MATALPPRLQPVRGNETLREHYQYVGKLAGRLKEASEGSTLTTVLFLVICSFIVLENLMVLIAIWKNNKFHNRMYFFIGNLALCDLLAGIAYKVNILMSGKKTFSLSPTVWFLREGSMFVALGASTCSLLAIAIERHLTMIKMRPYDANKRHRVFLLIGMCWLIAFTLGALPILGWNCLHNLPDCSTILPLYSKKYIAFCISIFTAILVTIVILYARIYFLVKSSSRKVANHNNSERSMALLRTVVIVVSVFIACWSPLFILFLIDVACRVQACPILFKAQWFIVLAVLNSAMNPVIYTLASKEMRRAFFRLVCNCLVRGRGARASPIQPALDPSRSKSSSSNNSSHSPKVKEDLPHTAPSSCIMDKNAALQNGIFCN
# Yeast growth inh – growth inhibitors of yeast BB579 in restrictive medium, primary screen, yeast lifespan-shortening project, S. cerevisiae; actives 0.51% (n = 140,000); OD615, 48 h; inhibition, % at 10 µM;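 active means inhibition above a set limit, 3 SD over the mean compound inhibition, cut at about 44% in these data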
#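 Test system: DeaD yeast strain BB579 / Buffer or medium: restrictive glucose-based CSMM-D medium / Doses: single 10 µM dose / Schedule: 4 h cell preincubation, 48 h compound exposure, 30 °C humidified / Technique: culture absorbance at 615 nm / Controls: amphotericin B positive control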
# Yeast life ext – compounds extending yeast replicative lifespan, primary screen, S. cerevisiae, OD615; S. cerevisiae growth with nicotinamide; deaD strain in restrictive glucose medium; inhibition of the nicotinamide effect, % at 10 µM; actives 0.68% (n = 130,000);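 active means inhibition above a set limit, placed 3 SD over the median of all compounds, cut at about 26% in these data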;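 further: 0% = nicotinamide-treated wells and 100% = cells grown without nicotinamide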
#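 Assay system: engineered S. cerevisiae DeaD replicative-lifespan strain, galactose-grown log-phase cells; medium: restrictive CSMM-D dextrose medium; also added: nicotinamide, 1.5 mM, co-present with compound; schedule: 48 h compound exposure at 30 °C, humidified; detection: absorbance at 615 nm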
# Numbers without * were called inactive; / = not tested or not shown. Sampled rows, rich in hits. Any-hit rate of the full collection: about 0.98%.
SMILES,S1P3 antag,Yeast growth inh,Yeast life ext
Cc1ccc(OCCn2c(CCCO)nc3ccccc32)cc1,/,19,-12
CN(C/C=C/c1ccccc1)C1CCCCC1,-7,/,/
c1ccc(-c2nc3ccccc3[nH]2)nc1,0,-19,-4
COc1ccccc1-c1nc2n(n1)C(c1ccccc1Cl)C(C(N)=O)=C(C)N2 (stereo unspecified),-54,20,1
COc1ccc(NC(=O)Cc2ccc(Cl)c(Cl)c2)cn1,2,/,/
O=C1c2ccccc2-c2nc3ccccc3nc21,/,85*,-15
CN(CCO)c1nc(N)c(C#N)c(CC#N)c1C#N,1,/,/
CCCOc1ccc(S(=O)(=O)NCCN2CCOCC2)c2ccccc12,0,19,-6
COc1ccc2[nH]c(=O)c3c(c2c1)OC(C)(C)C=C3,67*,-21,-24
Oc1c(CN2CCN(c3ccccn3)CC2)cc(Cl)c2cccnc12,-32,59*,-3
O=S(=O)(/N=C/c1c(O)ccc2ccccc12)c1cccs1,/,-20,30*
COc1ccc(C(=O)N/N=C/c2sc3ccccc3c2O)cc1,-21,85*,-2
COc1ccccc1-n1c(SCc2cc(=O)oc3cc(O)ccc23)nc2ccccc2c1=O,-2,-47,3
CC[n+]1c(/C=C2\Sc3ccccc3N2C)ccc2cccc(C)c21,25,/,/
O=C1OC(c2ccccc2)=C/C1=C/c1cccs1,0,-9,-5
COc1ccc2c(=O)c3c(=O)n(Cc4ccco4)c(-c4ccco4)nc3oc2c1,/,-66,75*
Nc1ccccc1Nc1cc(-c2ccccc2)[nH]n1,-4,/,/
COc1ccc(C(=O)On2c(-c3ccc(Br)cc3)nc3ccccc3c2=O)cc1,3,-33,96*
COc1ccccc1OCC(=O)n1cc(C(=O)c2cc(Cl)cc(Cl)c2O)cn1,15,45*,-8
Cc1ccc(NC(CC(=O)c2ccccc2)c2ccc(F)cc2)cc1 (stereo unspecified),/,-15,-8
Cn1c(N)c(C(=O)COC(=O)CCc2ccccc2)c(=O)n(C)c1=O,-10,/,/
C/C(=N/OC(=O)c1ccc(C)cc1)c1ccc(N2C(=O)C3CCCCC3C2=O)cc1 (stereo unspecified),/,-22,-3
Cc1cc(C)nc(SCc2cc(=O)c(OC(=O)c3ccco3)co2)n1,3,-24,46*
O=C(NCc1cccnc1)c1ccc(S(=O)(=O)N2CCCCC2)cc1,/,-80,115*
Cc1ccnn2cc3c(=O)n(C)c(=O)n(C)c3c12,/,64*,-31
SMILES,S1P3 antag,Yeast growth inh,Yeast life ext
Cn1c(CN2CCCC2)nc2cc(NC(=O)COc3ccccc3)ccc21,/,-5,-11
O=C(Oc1c(Cl)cc(Cl)c2cccnc12)c1cccs1,/,99*,/
CC(=O)C1=C(C)Nc2ncnn2C1c1ccc(Cl)cc1 (stereo unspecified),81*,-14,-8
COc1ccccc1NC(=S)NC12CN3CN(CN(C3)C1)C2,-26,/,/
O=C1c2ccccc2NC(c2ccc(-c3ccc(Br)cc3)o2)N1O (stereo unspecified),/,94*,-3
COc1ccc(OC)c2c(C)cc(N3CCN(C(=O)c4ccc(Cl)cc4)CC3)nc12,/,-30,-13
O=C1C=C(c2ccccc2)C(=O)N1Nc1ccccc1,/,44*,5
O/N=C/c1ccc(OCc2ccccc2)c(Br)c1,-1,45*,-11
N#Cc1c2n(c3c(=S)nc[nH]c13)CCCCC2,/,-38,-7
CCO/C=C1\C(=O)N(c2ccccc2)C(=O)c2ccccc21,2,-46,-13
COC(=O)c1ccc[n+](CC(=O)Nc2ccc(OC(F)F)cc2)c1,-1,/,/
CC1(C)CC(=O)C2=C(C1)OC(N)=C([N+](=O)[O-])C2c1ccc(F)cc1 (stereo unspecified),0,/,/
C=CCNC1=C(Cl)C(=O)c2ccccc2C1=O,-31,60*,-7
COc1ccc(-c2noc(CSc3nc(-c4ccccc4)cc(=O)[nH]3)n2)cc1OC,19,-56,-9
O=c1c(-c2ccc(Cl)cc2)cnc2n1CCS2,-2,/,/
Cc1ccc(N2C(=O)C(CN3CCCCC3)C2c2ccccc2)cc1 (stereo unspecified),-12,/,/
Cc1ccccc1CS(=O)(=O)c1cn(CC(=O)N2CCC(C)CC2)c2ccccc12,-2,-5,8
CC(C)Oc1ccc(-c2nn(-c3ccccc3)cc2/C=c2\sc3ncnn3c2=O)cc1,-22,-9,9
CCOc1ccc(CNc2ncnc(N)n2)cc1,/,-43,5
CCOC(=O)c1c(C)[nH]c(C(=O)COC(=O)C23CC4CC(CC(Cl)(C4)C2)C3)c1C,/,-16,-13
CCCCCCC/C(C)=N/NC(=O)CC(=O)NCCc1ccccc1,/,-35,-3
O=C(/C=C/c1ccc([N+](=O)[O-])s1)N1CCCCC1,-2,/,/
CCCOc1ccc(/C=C/C(=O)Nc2ccc([N+](=O)[O-])cc2C)cc1OC,/,-36,-10
COc1ccc(C(=O)/C=C/c2cc(OC)c(O)c(OC)c2)c(F)c1,-5,-27,-4
CC(C)NS(=O)(=O)c1ccc(OCC(=O)Nc2ccc(F)cc2F)cc1,/,-40,49*
SMILES,S1P3 antag,Yeast growth inh,Yeast life ext
Cc1cc(C)nc(NS(=O)(=O)c2ccc(NC(=O)CCN3C(=O)c4ccccc4C3=O)cc2)n1,-39,6,38*
COc1ccc(OC)c(C2C(C(C)=O)=C(O)C(=O)N2CCN2CCOCC2)c1 (stereo unspecified),-4,-31,-7
OCCN(CCO)CC(O)COc1ccc(Br)cc1 (stereo unspecified),4,/,/
O=C(c1cc(COc2ccc3ncccc3c2)on1)N1CCC(O)CC1,9,/,/
CC1(C)CC(=NOC(=O)c2ccccc2)CC(C)(C)N1O,1,74*,-6
Cc1cccc(N2CCN(C(=O)COc3cc(=O)n(C)c4ccccc34)CC2C)c1 (stereo unspecified),14,/,/
Cc1ccc(NC(=O)CN2CCN(CCN=CC3=C(O)CC(c4ccccc4)CC3=O)CC2)cc1 (stereo unspecified),-10,-35,60*
CN(CC(=O)NCCc1ccc(Cl)cc1)S(=O)(=O)c1ccc2c(c1)c(=O)n(C)c(=O)n2C,/,-14,-5
Brc1cnn(-c2nc(N3CCOCC3)nc(N3CCOCC3)n2)c1,5,/,/
CCCOC(=O)c1ccc(Oc2cn[nH]c2-c2ccc(O)cc2O)cc1,-1,/,/
COc1ccc(C(=O)NCCc2cn3ccc(C)cc3n2)cc1,/,18,-1
Cc1ccc(/C=N/Nc2cccc(C(=O)O)c2)s1,-8,-14,-7
Cc1nc2ccc(NC(=O)c3ccc(Cl)c(S(=O)(=O)N(C)c4ccccc4)c3)cc2s1,11,-32,4
CCOC(=O)c1sc(=S)n(Cc2ccccc2)c1N,20,4,-17
CC(OC(=O)C1CCCO1)C(=O)NC1CCCC1 (stereo unspecified),-12,-2,-17
